# From ChEMBL document CHEMBL1155814, “Structure-activity correlations for beta-phenethylamines at human trace amine receptor 1” (Bioorg Med Chem, 2008)
# Active and inactive are the calls of the source.
# What was measured:
# Type in all cases: functional, cell-based
# [1] = biological target: T1, Trace amine-associated receptor 1 (Homo sapiens, UniProt Q96RJ0); assay: (§1) Agonist activity at human trace amine associated receptor 1 expressed in RD-HGA16 CHO-K1 cells coexpressed with Galpha16 protein assessed as internal calcium mobilization by calcium 3 assay
# T1 sequence (Q96RJ0 whole entry): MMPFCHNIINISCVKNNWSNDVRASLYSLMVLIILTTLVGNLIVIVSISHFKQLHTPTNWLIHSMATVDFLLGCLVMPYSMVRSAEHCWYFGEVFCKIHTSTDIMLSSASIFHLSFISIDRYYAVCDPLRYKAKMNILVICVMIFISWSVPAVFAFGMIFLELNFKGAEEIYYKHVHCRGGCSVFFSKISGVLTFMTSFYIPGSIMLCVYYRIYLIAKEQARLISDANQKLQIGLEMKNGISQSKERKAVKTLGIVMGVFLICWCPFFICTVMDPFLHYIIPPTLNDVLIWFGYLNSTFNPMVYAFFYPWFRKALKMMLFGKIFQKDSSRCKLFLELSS
# Summary of the method: (§2)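 Unmodified human TAAR1 stably expressed in CHO cells carrying Galpha16 (RD-HGA16). Cells seeded at 30,000/well in HAM's F-12 with 10% FBS, 400 ug/mL hygromycin and 400 µg/mL geneticin, overnight at 37 °C, 5% CO2. Loaded 1 h at 37 °C with Calcium 3 dye at 1/3 kit strength. Basal signal recorded 13 sec before compound addition. Compounds tested at 7–8 concentrations in duplicate. A six-point β-PEA curve was run on each plate.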
# [2] = biological target: T2, Trace amine-associated receptor 1 (Homo sapiens) (UniProt Q96RJ0); assay: Agonist activity at human trace amine associated receptor 1 expressed in RD-HGA16 CHO-K1 cells coexpressed with Galpha16 protein assessed as internal calcium mobilization by calcium 3 assay relative to 2-phenylethanamine
# T2 sequence (whole entry): T1 sequence (Q96RJ0 whole entry)
# Summary of the method: as §2, with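 “strength. Fluorescence read from the bottom at 485/525 nm, 515 cutoff.” for “strength.”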
# [3] = biological target: T1, Trace amine-associated receptor 1; assay: Agonist activity at human trace amine associated receptor 1 expressed in AV12-664 cells coexpressed with rat GalphaS protein assessed as cAMP accumulation
# [4] = biological target: T2, Trace amine-associated receptor 1 (Homo sapiens); assay: Agonist activity at human trace amine associated receptor 1 expressed in AV12-664 cells coexpressed with rat […] protein assessed as cAMP accumulation relative to 2-phenylethanamine
# [5] = biological target: T2, Trace amine-associated receptor 1 (Homo sapiens); assay: as §1; summary of the method: as §2
Structure (SMILES),EC50 [1] [µM],Emax [2] [%],EC50 [3] [µM],Emax [4] [%],Activity [5]
CCc1cc(OC)c(CCN)cc1OC,6.41,32,,,
COc1ccccc1CCN,0.144,95,,,
CNCCc1cccc(Cl)c1,0.501,77,,,
NCCc1ccc2c(c1)OCO2,5.03,63,,,
Cc1cccc(CCN)c1,0.638,93,,,
NCCc1c(F)cc(O)cc1F,0.767,103,,,
CNCCc1cccc(Br)c1,1.07,71,,,
NCCc1cccc(Br)c1,0.398,75,,,
NCCc1cccc(Cl)c1Cl,1.16,84,,,
CC(C)C(CN)c1ccccc1 (stereo unspecified),9.95,46,,,
Cc1ccccc1CCN,0.355,97,,,
CCc1ccc(CCN)cc1,9.1,86,,,
NCCc1ccccc1O,0.614,90,,,
NCCc1ccc(C(F)(F)F)cc1,11.6,78,,,
CNCCc1ccc(Cl)cc1,7.43,67,,,
NCCc1ccc(Cl)c(Cl)c1,3.43,78,,,
CNCCc1ccccc1,0.387,69,0.25,93.4,
COc1ccc(OC)c(CCN)c1,2.01,69,,,
CN(C)CCc1ccccc1Br,3.46,78,,,
NCCc1ccc(O)cc1 [TYRAMINE],0.731,91,,,
COc1cc(CCN)c(OC)cc1C,6.48,36,,,
NCCc1ccc(F)cc1,0.74,81,,,
CN(C)CCc1ccccc1Cl,0.687,79,,,

Structure (SMILES),EC50 [1] [µM],Emax [2] [%],EC50 [3] [µM],Emax [4] [%],Activity [5]
C[C@@H](N)Cc1ccccc1,,64,,,
NCCc1cccc(C(F)(F)F)c1,3.95,69,,,
CN(C)CCc1ccc(Br)cc1,24.4,40,,,
COc1cccc(CCN)c1,1.44,73,,,
CN(C)CCc1ccccc1F,1.29,75,,,
CNCCc1ccc(Br)cc1,6.54,60,,,
CNCCc1ccccc1Cl,0.16,70,,,
CN(C)CCc1cccc(Cl)c1,5.98,62,,,
CNCCc1ccccc1F,0.117,75,,,
NCCc1ccc(Cl)cc1,2.86,104,,,
NCCc1ccccc1Cl,0.077,72,,,
COc1cc(CCN)c(OC)cc1Cl,3.75,30,,,
COc1cc(CCN)c(OC)cc1Br,7.19,22,,,
NCCc1ccccc1F,0.065,91,,,
CC(C)(CN)c1ccccc1,7.88,70,,,
CN(C)CCc1cccc(Br)c1,8.3,88,,,
CNCCc1ccc(F)cc1,1.04,63,,,
NCCc1ccccc1Br,0.057,89,,,
NCCc1cccc(Cl)c1,0.189,105,,,
NCCc1ccc(Br)cc1,1.54,98,,,
COc1cc(F)c(CCN)c(F)c1,1.4,90,,,
NCCc1cccc(O)c1,1.74,78,,,
CC(C)(C)c1ccc(CCN)cc1,5110,,,,

Structure (SMILES),EC50 [1] [µM],Emax [2] [%],EC50 [3] [µM],Emax [4] [%],Activity [5]
N[C@@H]1C[C@H]1c1ccccc1 (relative stereo),1.51,72,,,
NCCc1c(Cl)cccc1Cl,0.051,94,,,
C[C@@H](CN)c1ccccc1,0.361,97,,,
NCC(c1ccccc1)c1ccccc1,3.4,70,,,
CN(C)CCc1ccc(F)cc1,19.1,71,,,
NCCc1cccc(F)c1,0.15,93,,,
CC(C)(N)Cc1ccccc1 [PHENTERMINE],5.47,68,,,
CNCCc1cccc(F)c1,0.53,88,,,
NCC1(c2ccccc2)CC1,5.05,79,,,
CN(C)CCc1cccc(F)c1,4.32,78,,,
CN(C)CCc1ccc(Cl)cc1,630,43,,,
COc1cc(OC)c(OC)cc1CCN,,,,,inactive
COc1ccc(CCN)cc1,5.98,106,,,
NCCc1ccccc1 [PHENETHYLAMINE],0.129,100,,,
CN(C)CCc1ccccc1,100,,1.49,97.1,
C[C@H](N)Cc1ccccc1,,74,,,
Cc1ccc(CCN)cc1,4.38,96,,,
Cc1ccc(C)c(CCN)c1,0.377,84,,,
NCCc1c(F)cccc1Cl,0.312,94,,,
C[C@H](CN)c1ccccc1,0.129,104,,,
CNCCc1ccccc1Br,0.205,93,,,
NCCc1ccc([N+](=O)[O-])cc1,167,,,,
NCCc1ccccc1I,0.103,109,,,
